How the values were obtained:
L1210 [1] = test: Tested for transport into L1210 cells measured as cell influx; assay type: functional, cell-based, Mus musculus
CCRF S-180 [2] = test: Tested for the ability to inhibit growth in vitro against S180 cells; assay type: functional, cell-based; conditions: Mus musculus
Mus musculus [3] = test: Antitumor activity against E0771 mammary adenocarcinoma in mice at 30 mg/kg(5 days) was determined and […] at day 14 was reported; assay type: functional
Mus musculus [4] = test: Antitumor activity against E0771 mammary adenocarcinoma in mice at 3 mg/kg(5 days) was determined and tumor volume at day 10 was reported; assay type: functional
Summary of the method: (§1)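 Mice bearing implanted E0771 mammary adenocarcinoma, five per test group. Dosing was daily for 5 days, starting on day 3 after implantation. Tumor volume (mm³) was calculated as 4/3πr³ and is also expressed as treated/control (%).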

Mus musculus [5] = test: Antitumor activity against E0771 mammary adenocarcinoma in mice at 6 mg/kg(5 days) was determined and […] at day 7 was reported; assay type: functional
Summary of the method: (§2)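 E0771 mammary adenocarcinoma implanted in mice, five mice per group. Treatment was given daily for 5 days, starting day 3 after implantation. Tumor volume was calculated as 4/3πr³ and averaged on days 7, 10 and 14. T/C (%) is the treated/control tumor volume. Toxic deaths were recorded.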

Mus musculus [6] = test: Antitumor activity against E0771 mammary adenocarcinoma in mice at 6 mg/kg(5 days) was determined and […] at day 10 was reported; assay type: functional; summary of the method: as §2
Mus musculus [7] = test: Antitumor activity against E0771 mammary adenocarcinoma in mice at 100 mg/kg(5 days) was determined and tumor volume at day 14 was reported; assay type: functional; summary of the method: as §1
HL-60 = test: Tested for the ability to inhibit growth in vitro against HL60; assay type: functional, cell-based; conditions: Homo sapiens
Mus musculus [8] = test: Antitumor activity against E0771 mammary adenocarcinoma in mice at 30 mg/kg(5 days) was determined and tumor volume at day 14 was reported; assay type: functional
[9] = system: Folyl-polyglutamate synthase; test: Michaelis-Menten constant was determined against CCRF-CEM Folyl-polyglutamate synthase; assay type: ADME; conditions: human, folylpolyglutamate synthase from CCRF-CEM cells
Summary of the method: (§3)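 FPGS from CCRF-CEM cells: freeze-thawed lysates fractionated by (NH₄)₂SO₄ (0–40% saturation pellet) and gel sieving, stored at –90 °C in 20% glycerol, free of detectable γ-glutamyl hydrolase. Product was separated on DEAE-cellulose minicolumns. Run in duplicate or triplicate, and each experiment was repeated at least once.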

Mus musculus [10] = test: Antitumor activity against E0771 mammary adenocarcinoma in mice at 3 mg/kg(5 days) was determined and […] at day 7 was reported; assay type: functional; summary of the method: as §2
Mus musculus [11] = test: Antitumor activity against E0771 mammary adenocarcinoma in mice at 100 mg/kg(5 days) was determined and […] at day 14 was reported; assay type: functional
[12] = biological target: T1, Folylpolyglutamate synthase, mitochondrial (Mus musculus) (UniProt P48760); test: Specific activity of L1210 Folyl-polyglutamate synthase
T1 sequence (whole entry): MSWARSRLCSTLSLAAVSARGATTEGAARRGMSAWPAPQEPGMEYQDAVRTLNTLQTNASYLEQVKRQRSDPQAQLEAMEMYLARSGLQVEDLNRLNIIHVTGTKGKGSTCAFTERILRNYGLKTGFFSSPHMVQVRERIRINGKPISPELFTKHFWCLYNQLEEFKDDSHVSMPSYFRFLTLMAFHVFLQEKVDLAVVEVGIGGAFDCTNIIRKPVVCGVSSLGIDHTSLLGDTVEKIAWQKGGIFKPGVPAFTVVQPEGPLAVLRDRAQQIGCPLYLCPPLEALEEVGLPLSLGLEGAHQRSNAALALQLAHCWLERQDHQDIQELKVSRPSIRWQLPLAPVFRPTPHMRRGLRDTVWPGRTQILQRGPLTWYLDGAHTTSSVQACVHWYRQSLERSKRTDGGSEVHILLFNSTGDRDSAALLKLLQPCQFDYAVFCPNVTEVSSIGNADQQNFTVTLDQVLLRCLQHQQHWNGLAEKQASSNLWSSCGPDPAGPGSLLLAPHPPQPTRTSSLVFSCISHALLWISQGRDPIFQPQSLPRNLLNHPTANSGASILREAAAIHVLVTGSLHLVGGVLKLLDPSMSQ
Summary of the method: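 FPGS from L1210 cells was assayed by [³H]glutamate ligation, like the human enzyme assay. Each folate substrate was at 100 μM, and only specific activity was measured.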

Mus musculus [13] = test: Antitumor activity against E0771 mammary adenocarcinoma in mice at 6 mg/kg(5 days) was determined and tumor volume at day 10 was reported; assay type: functional; summary of the method: as §1
L1210 [14] = test: Tested for the ability to inhibit growth in vitro against L1210; assay type: functional, cell-based; conditions: Mus musculus
Mus musculus [15] = test: Antitumor activity against E0771 mammary adenocarcinoma in mice at 3 mg/kg(5 days) was determined and […] at day 10 was reported; assay type: functional; summary of the method: as §2
Mus musculus [16] = test: Antitumor activity against E0771 mammary adenocarcinoma in mice at 6 mg/kg(5 days) was determined and tumor volume at day 7 was reported; assay type: functional; summary of the method: as §1
Mus musculus [17] = test: Antitumor activity against E0771 mammary adenocarcinoma in mice at 3 mg/kg(5 days) was determined and tumor volume at day 7 was reported; assay type: functional; summary of the method: as §1
Mus musculus [18] = test: Antitumor activity against E0771 mammary adenocarcinoma in mice at 12 mg/kg (5 days) was determined and […] at day 14 was reported; assay type: functional
Mus musculus [19] = test: Antitumor activity against E0771 mammary adenocarcinoma in mice at 24 mg/kg(5 days) was determined and tumor volume at day 10 was reported; assay type: functional; summary of the method: as §1
CCRF S-180 [20] = test: Tested for the ability to inhibit growth in vitro against S180; assay type: functional, cell-based; conditions: Mus musculus
Mus musculus [21] = test: Antitumor activity against E0771 mammary adenocarcinoma in mice at 12 mg/kg(5 days) was determined and tumor volume at day 10 was reported; assay type: functional; summary of the method: as §1
Mus musculus [22] = test: Antitumor activity against E0771 mammary adenocarcinoma in mice at 12 mg/kg (5 days) was determined and […] at day 10 was reported; assay type: functional; summary of the method: as §2
Mus musculus [23] = test: Antitumor activity against E0771 mammary adenocarcinoma in mice at 24 mg/kg(5 days) was determined and […] at day 14 was reported; assay type: functional
Mus musculus [24] = test: Antitumor activity against E0771 mammary adenocarcinoma in mice at 12 mg/kg(5 days) was determined and […] at day 7 was reported; assay type: functional
Dihydrofolate reductase = biological target: T2, Dihydrofolate reductase (Mus musculus, UniProt P00375); test: Inhibitory activity of Dihydrofolate reductase in L1210 cells; assay type: cell-based
T2 sequence (P00375 whole entry): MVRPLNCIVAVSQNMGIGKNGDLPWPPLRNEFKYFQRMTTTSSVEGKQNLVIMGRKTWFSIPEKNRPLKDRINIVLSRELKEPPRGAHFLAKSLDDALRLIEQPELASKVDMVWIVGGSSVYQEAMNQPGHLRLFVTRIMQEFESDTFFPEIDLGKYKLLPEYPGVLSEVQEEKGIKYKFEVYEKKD

Mus musculus [25] = test: Antitumor activity against E0771 mammary adenocarcinoma in mice at 12 mg/kg(5 days) was determined and tumor volume at day 14 was reported; assay type: functional; summary of the method: as §1
Mus musculus [26] = test: Antitumor activity against E0771 mammary adenocarcinoma in mice at 12 mg/kg(5 days) was determined and tumor volume at day 7 was reported; assay type: functional; summary of the method: as §1
Mus musculus [27] = test: Antitumor activity against E0771 mammary adenocarcinoma in mice at 24 mg/kg(5 days) was determined and […] at day 10 was reported; assay type: functional
CCRF-CEM = test: Percent inhibition of Folyl-polyglutamate synthase from CCRF-CEM cells; assay type: cell-based; design: concentration or dose not given beside the values; conditions: Homo sapiens, dose or concentration not given here
Summary of the method: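 FPGS was partially purified from CCRF-CEM cells by (NH₄)₂SO₄ fractionation and gel sieving, with no detectable γ-glutamyl hydrolase. Product was separated on DEAE-cellulose. Percent inhibition is reported.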

[28] = Activity relative to saturating aminopterine at 100 uM against CCRF-CEM Folyl-polyglutamate synthetase; assay type: ADME; conditions: human; summary of the method: as §3
Mus musculus [29] = test: Antitumor activity against E0771 mammary adenocarcinoma in mice at 24 mg/kg(5 days) was determined and […] at day 7 was reported; assay type: functional; summary of the method: as §2
Mus musculus [30] = test: Antitumor activity against E0771 mammary adenocarcinoma in mice at 24 mg/kg(5 days) was determined and tumor volume at day 14 was reported; assay type: functional; summary of the method: as §1
Mus musculus [31] = test: Antitumor activity against E0771 mammary adenocarcinoma in mice at 24 mg/kg(5 days) was determined and tumor volume at day 7 was reported; assay type: functional; summary of the method: as §1

CN(Cc1cnc2nc(N)nc(N)c2n1)c1ccc(C(=O)N[C@@H](CCC(=O)O)C(=O)O)cc1 [METHOTREXATE]
Ki (L1210 [1]): 3930 nM
IC50 (CCRF S-180 [2]): 10 nM
T/C (Mus musculus [3]): 31%
Tumor volume (Mus musculus [4]): 624 mm**3
T/C (Mus musculus [5]): 49%
T/C (Mus musculus [6]): 30%
Tumor volume (Mus musculus [7]): 1437 mm**3
IC50 (HL-60): 8.1 nM
Tumor volume (Mus musculus [8]): 540 mm**3
Km [9]: 42 µM
T/C (Mus musculus [10]): 81%
T/C (Mus musculus [11]): 83%
Specific activity (pM hr-1 (mg of protein)-1) [12]: 0.38
Tumor volume (Mus musculus [13]): 187 mm**3
IC50 (L1210 [14]): 9 nM
T/C (Mus musculus [15]): 100%
Tumor volume (Mus musculus [16]): 108 mm**3
Tumor volume (Mus musculus [17]): 180 mm**3

Cc1c(CN(C)c2ccc(C(=O)NC(CCC(=O)O)C(=O)O)c3ccccc23)cnc2nc(N)nc(N)c12 (configuration not stated)
Ki (L1210 [1]): 660 nM
T/C (Mus musculus [18]): 60%
Tumor volume (Mus musculus [19]): 119 mm**3
IC50 (CCRF S-180 [20]): 2.6 nM
Tumor volume (Mus musculus [21]): 333 mm**3
IC50 (HL-60): 0.56 nM
T/C (Mus musculus [22]): 53%
T/C (Mus musculus [23]): 28%
T/C (Mus musculus [24]): 49%
Ki (Dihydrofolate reductase): 0.00484 nM
Tumor volume (Mus musculus [25]): 1048 mm**3
IC50 (L1210 [14]): 2.4 nM
Tumor volume (Mus musculus [26]): 108 mm**3
T/C (Mus musculus [27]): 19%
inhibition (CCRF-CEM): 10%
Relative Vmax [28]: 0.04
T/C (Mus musculus [29]): 39%
Tumor volume (Mus musculus [30]): 493 mm**3
Tumor volume (Mus musculus [31]): 87 mm**3
